Source: article PMC3759818 (Pharmaceutical research, 2009)
Several values for one entry are separate records, joined by “and”; a condition that tells them apart may be missing. Equal entries are not always repeated. Entries after “also recorded” stand apart in the source; their conditions may differ. One block for each molecule: values may come before it.

Key:
MIAPaCa-2 cells = assay: PGE2 immunoassay in conditioned medium of MIAPaCa-2 cells; type: cell-based, human; conditions: 1 or 4 μM, 24 h, vs untreated control
[1] = Pancreas pharmacokinetics in mice after single intragastric dose; type: in vivo
Procedure, shortened: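 Female ICR-SCID mice, 7–8 weeks old, 18 per compound, got a single 250 mg/kg dose in sesame oil by intragastric intubation. Two mice were killed at 0, 1, 2, 4, 6, 8, 12, 16 and 24 h. Pancreas was PBS-washed, blotted, weighed, frozen at −80°C, then homogenized in 5 volumes ice-cold 0.9% saline. Homogenate was ethyl acetate-extracted with zileuton internal standard and assayed by LC-MS/MS. Values are means of two mice.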

NF-κB = type: cell-based, human; conditions: MIAPaCa-2 cells, EMSA
[2] = DPPH radical scavenging assay; type: biochemical; conditions: read-out: IC50, DPPH radical scavenging; data not shown
[3] = tested on: COX-2 positive BxPC-3 pancreatic cancer cells; conditions: BxPC-3 cells, MTT assay; cited from earlier work
BxPC-3 cells = assay: PGE2 immunoassay in conditioned medium of BxPC-3 cells; type: cell-based, human; conditions: 1 or 4 μM, 24 h, vs untreated control
[4] = Serum pharmacokinetics in mice after single intragastric dose; type: in vivo
Procedure, shortened: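 Female ICR-SCID mice, 7–8 weeks old, 18 per compound, got a single oral 250 mg/kg dose in sesame oil by intragastric tube. Two mice were killed at 0–24 h (nine time points). Cardiac blood was clotted and serum stored at −80°C, then ethyl acetate-extracted with zileuton internal standard and assayed by LC-MS/MS. Cmax was read from the curve. AUClast used linear (rising) and log (falling) trapezoids in non-compartmental analysis. Values are means of two mice.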

Water solubility = type: physicochemical; conditions: data not shown
[5] = serum, oral 1 g/kg body weight, mouse; cited from earlier work
[6] = pancreas, single intragastric 250 mg/kg, mice, mean from two mice
[7] = single intragastric 250 mg/kg, mice, mean from two mice
[8] = female, ICR-SCID, mouse, pancreas, po, 250 mg/kg
[9] = female, ICR-SCID, mouse, po, 250 mg/kg

Cmax in pancreas relative to serum ([1]; at 8 h, oral 250 mg/kg, mice): 44.5 fold | Cmax in pancreas relative to Curcumin ([1]; pancreas, oral 250 mg/kg, mice): 4.3 fold | AUClast (concentration) in pancreas relative to Curcumin ([1]; pancreas, oral 250 mg/kg, mice, 250 mg/kg): 10 fold and 10.6 fold | AUClast [1, 6]: 36.56 µg·h/g | Clast [1, 6]: 0.04 µg/g | Cmax [1, 6]: 9.35 µg/g | Tlast [1, 6]: 12.0 h | Tmax [1, 6]: 8.0 h | IC50 [2]: 0.05 µM | Systemic drug level (serum AUClast) relative to Curcumin ([4]; oral 250 mg/kg, mice): 2.7 fold | AUClast [4, 7]: 1.22 µg·h/mL | Clast [4, 7]: 0.04 µg/mL | Cmax [4, 7]: 0.21 µg/mL | Tlast [4, 7]: 16.0 h | Tmax [4, 7]: 8.0 h | Water solubility relative to Curcumin (Water solubility): 8.4 fold
Structure (SMILES): COc1cc(/C=C/C(=O)C(=Cc2ccc(F)c(F)c2)C(=O)/C=C/c2ccc(O)c(OC)c2)ccc1O [CDF]
PGE2 level in conditioned medium (MIAPaCa-2 cells): significant decrease; also recorded: substantial reduction | NF-κB DNA-binding activity (NF-κB): the effect was more pronounced with a low concentration of CDF | IC50, anti-proliferative activity [3]: low IC50 value | PGE2 level in conditioned medium (BxPC-3 cells): significant decrease; also recorded: significant reduction

Cmax [1, 8]: 2.15 µg/g | Tmax [1, 8]: 1 h | AUClast [1, 6]: 3.46 µg·h/g | Tlast [1, 6]: 16.0 h | IC50 [2]: 35 µM | Cmax [4, 9]: 0.22 µg/mL | Tmax [4, 9]: 1 h | Tlast [4, 7]: 8 h and 8.0 h
Structure (SMILES): COc1cc(/C=C/C(=O)CC(=O)/C=C/c2ccc(O)c(OC)c2)ccc1O [Curcumin, diferuloylmethane, reference compound]
PGE2 level in conditioned medium (MIAPaCa-2 cells): significant decrease; also recorded: substantial reduction | Time of Cmax [5]: 1 h | NF-κB DNA-binding activity (NF-κB): caused down-regulation of NF-κB | PGE2 level in conditioned medium (BxPC-3 cells): such results were not found; also recorded: no significant change
